Measurements published in ChEMBL document CHEMBL2331466, “Neolignanamides, lignanamides, and other phenolic compounds from the root bark of Lycium chinense” (J Nat Prod, 2013).

Tests used:
[1] = Antioxidant activity assessed as inhibition of xanthine-xanthine oxidase generated superoxide anion radical production by NBT reduction assay; type: functional
Outline: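 Superoxide produced by xanthine/xanthine oxidase. Final reaction contained xanthine 40 μM, xanthine oxidase 0.05 unit/mL, NBT 50 μM (in 20 mM phosphate buffer, pH 7.4) and graded sample concentrations. Incubated 37 °C for 20 min after adding enzyme. Absorbance read at 560 nm against blanks. Values are means of triplicate determinations.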

[2] = tested on: Radical scavenging activity; test: Antioxidant activity assessed as DPPH radical scavenging activity after 30 mins; type: functional
Outline: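 Test samples at 5−100 μg/mL (120 μL) combined with 30 μL of 0.75 mM DPPH in MeOH, in triplicate. Shaken in the dark at room temperature for 30 min, then absorbance read at 517 nm. Scavenging (%) = (1 − As/A0) × 100. IC50 is the concentration giving 50% DPPH inhibition. Trolox (5−100 μM) served as positive control.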

Row | SMILES | IC50 [1] | IC50 [2]
1 | O=C(/C=C/c1ccc(O)c(O)c1)NCCc1ccc(O)cc1 | 44.1 µM | 47.6 µM
2 | O=C(CCc1ccc(O)c(O)c1)NCCc1ccc(O)cc1 | 30.2 µM | 61.2 µM
3 | COc1cc(/C=C\C(=O)NCC(O)c2ccc(O)cc2)ccc1O (stereo not given) | 22.2 µM | 61.2 µM
4 | COc1cc2c(c(OC)c1O)C(c1ccc(O)c(O)c1)C(C(=O)NCCc1ccc(O)cc1)C(C(=O)NCCc1ccc(O)cc1)=C2 (stereo not given) | 50.1 µM | 46.5 µM
5 | COc1ccc(/C=C/C(=O)NCCc2ccc(O)cc2)cc1O | 48.8 µM | 67.7 µM
6 | COc1cc(/C=C(/C(=O)NCCCCNC(C)=O)c2cc(O)c(O)cc2CCC(=O)NCCc2ccc(O)cc2)ccc1O | 56.5 µM | 65.2 µM
7 | COc1cc(/C=C(/C(=O)NCCCCNC(C)=O)c2cc(O)c(O)cc2CCC(=O)NCCc2ccc(O)cc2)cc(OC)c1O | 52.7 µM | 64.7 µM
8 | COc1cc(/C=C(/C(=O)NCCc2ccc(O)cc2)c2cc(O)c(O)cc2CCC(=O)NCCc2ccc(O)cc2)cc(OC)c1O | 49.9 µM | 57.1 µM
9 | COc1cc([C@H]2Oc3ccc(/C=C/C(=O)NCCc4ccc(O)cc4)cc3O[C@@H]2CO)ccc1O (relative stereo) | 44.4 µM | 55.2 µM
10 | COc1cc2c(c(OC)c1O)[C@H](c1ccc(O)c(O)c1)[C@@H](C(=O)NCCc1ccc(O)cc1)C(C(=O)NCCCCNC(C)=O)=C2 (relative stereo) | 58 µM | 67 µM
11 | COc1cc(O)cc([C@H]2Oc3ccc(/C=C\C(=O)NCCc4ccc(O)cc4)cc3O[C@@H]2C(=O)NCCc2ccc(O)cc2)c1 (relative stereo) | 44.1 µM | 48.2 µM
12 | COc1cc(O)cc([C@H]2Oc3ccc(/C=C/C(=O)NCCc4ccc(O)cc4)cc3O[C@@H]2C(=O)NCCc2ccc(O)cc2)c1 (relative stereo) | 46.4 µM | 49.8 µM
13 | COc1cc([C@H]2Oc3ccc(/C=C\C(=O)NCCc4ccc(O)cc4)cc3O[C@@H]2CO)ccc1O (relative stereo) | 49.9 µM | 54.1 µM
14 | O=C(/C=C/c1ccc(O)cc1)NCCc1ccc(O)cc1 [N-P-COUMAROYL TYRAMINE] | 52.6 µM | 63.5 µM
15 | Cc1c(C)c2c(c(C)c1O)CCC(C)(C(=O)O)O2 (stereo not given) [TROLOX] | 27.2 µM | 33.5 µM
